21 molecules from ChEMBL document CHEMBL1817569, “Synthesis, antifungal activity and QSAR study of 2-arylhydroxynitroindoles” (Eur J Med Chem, 2011) can be followed below.

In assay [1] the test system is Venturia inaequalis. The assay can be described thus: Fungicidal activity against Venturia inaequalis assessed as mycelium growth inhibition at 30 ug/mL after 72 hrs. It counts as functional. The following applies: read-out: GI. A digest of the protocol: (§1)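 Radial mycelial growth test on potato-saccharose agar mixed with compound at a single concentration. Plates are inoculated with inverted 3-mm fungus-coated discs and incubated at 25 °C. Colony diameter (mm) is read at 72 h against medium without sample. Inhibition I = [(DC − DT)/DC] × 100%. Three replicates.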

For assay [2], the system named is Rhizoctonia solani. The assay can be described thus: Fungicidal activity against Rhizoctonia solani assessed as mycelium growth inhibition at 30 ug/mL after 72 hrs. The following applies: read-out: GI. It counts as functional. The method, boiled down:
as §1

Assay [3] relates to Fusarium oxysporum. The assay can be described thus: Fungicidal activity against Fusarium oxysporum assessed as mycelium growth inhibition at 30 ug/mL after 72 hrs. It counts as functional. The following applies: read-out: GI. The method, boiled down: as §1
For assay [4], the system named is Fusarium verticillioides. The assay can be described thus: Fungicidal activity against Fusarium moniliforme assessed as mycelium growth inhibition at 30 ug/mL after 72 hrs. It counts as functional. The settings on record: read-out: GI. The method, boiled down: as §1
Assay [5] concerns Bipolaris sorokiniana. Put plainly: Fungicidal activity against Bipolaris sorokiniana assessed as mycelium growth inhibition at 30 ug/mL after 72 hrs. It counts as functional. The following applies: read-out: GI. A digest of the protocol: as §1
For assay [6], the system named is Sclerotinia sclerotiorum. Put plainly: Fungicidal activity against Sclerotinia sclerotiorum assessed as mycelium growth inhibition at 30 ug/mL after 72 hrs. It counts as functional. The settings on record: read-out: GI. A digest of the protocol:
as §1

For assay [7], the system named is Venturia inaequalis. Put plainly: Fungicidal activity against Venturia inaequalis assessed as mycelium growth inhibition after 72 hrs. It counts as functional, organism-based. A digest of the protocol: (§2)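 EC50 from radial mycelial growth on potato-saccharose agar over a 1–100 concentration range. Inverted 3-mm fungus-coated discs are placed on the agar and incubated at 25 °C. Colony diameter (mm) is measured at 72 h, with plain medium as blank. Percent inhibition = (DC − DT)/DC × 100. Triplicate tests.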

Assay [8] deals with Rhizoctonia solani. Put plainly: Fungicidal activity against Rhizoctonia solani assessed as mycelium growth inhibition after 72 hrs. It counts as functional, organism-based. A digest of the protocol: as §2
In assay [9] the test system is Fusarium oxysporum. The assay can be described thus: Fungicidal activity against Fusarium oxysporum assessed as mycelium growth inhibition after 72 hrs. It counts as functional, organism-based. A digest of the protocol: as §2
Assay [10] deals with Fusarium verticillioides. Put plainly: Fungicidal activity against Fusarium moniliforme assessed as mycelium growth inhibition after 72 hrs. It counts as functional, organism-based. A digest of the protocol: as §2
The test system of assay [11] is Bipolaris sorokiniana. The assay can be described thus: Fungicidal activity against Bipolaris sorokiniana assessed as mycelium growth inhibition after 72 hrs. It counts as functional, organism-based. A digest of the protocol: as §2
Assay [12] has as its system Sclerotinia sclerotiorum. The assay can be described thus: Fungicidal activity against Sclerotinia sclerotiorum assessed as mycelium growth inhibition after 72 hrs. It counts as functional, organism-based. A digest of the protocol:
as §2

Converted amounts (≈) assume the structure as drawn.

Regarding `O=[N+]([O-])c1cc(O)c2cc(-c3ccc(C(F)(F)F)cc3)[nH]c2c1`, the inhibition of growth at 30 µg/mL in the assay with Venturia inaequalis [1] stood at 53%; with Rhizoctonia solani [2], 82%; in the assay with Fusarium oxysporum [3], 71%; with Fusarium verticillioides [4] it was 84%; in the assay with Bipolaris sorokiniana [5], 74%; in the assay on Sclerotinia sclerotiorum [6], 70%.
Turning to `CC(C)(C)C(=O)C(Oc1ccc(Cl)cc1)n1cncn1` (centres undefined) [TRIADIMEFON], the inhibition of growth at 30 µg/mL in the assay on Venturia inaequalis [1] was determined as 42%; in the assay on Rhizoctonia solani [2] it was 66%; with Fusarium oxysporum [3] it was 60%; with Fusarium verticillioides [4] it was 79%; in the assay with Bipolaris sorokiniana [5] it was 71%; in the assay with Sclerotinia sclerotiorum [6], 47%. The EC50 in the assay with Venturia inaequalis [7] came to 20 µg/mL (≈ 68.1 µM); in the assay on Rhizoctonia solani [8] it was 20.6 µg/mL (≈ 70.1 µM); with Fusarium oxysporum [9], 3.25 µg/mL (≈ 11.1 µM); with Fusarium verticillioides [10] it was 2.41 µg/mL (≈ 8.2 µM); in the assay on Bipolaris sorokiniana [11], 11 µg/mL (≈ 37.4 µM); in the assay on Sclerotinia sclerotiorum [12] it was 6.18 µg/mL (≈ 21 µM).
For `Cn1c(-c2ccccc2)cc2c(O)cc([N+](=O)[O-])cc21`, the inhibition of growth at 30 µg/mL in the assay on Venturia inaequalis [1] amounted to 46%; in the assay on Rhizoctonia solani [2], 77%; in the assay with Fusarium oxysporum [3], 56%; with Fusarium verticillioides [4], 51%; with Bipolaris sorokiniana [5] it was 77%; in the assay on Sclerotinia sclerotiorum [6], 23%.
Regarding `COc1cc([N+](=O)[O-])cc2c1cc(-c1ccccc1)n2C`, the inhibition of growth at 30 µg/mL in the assay with Venturia inaequalis [1] is 21%; with Rhizoctonia solani [2], 7%; in the assay with Fusarium oxysporum [3], 7%; in the assay on Fusarium verticillioides [4] it was 23%; in the assay on Bipolaris sorokiniana [5] it was 7%; with Sclerotinia sclerotiorum [6], 8%.
With `O=[N+]([O-])c1cc(O)c2cc(-c3ccc(Cl)cc3Cl)[nH]c2c1`, the inhibition of growth at 30 µg/mL in the assay with Venturia inaequalis [1] was 26%; in the assay on Rhizoctonia solani [2], 36%; with Fusarium oxysporum [3], 25%; in the assay with Fusarium verticillioides [4], 54%; in the assay on Bipolaris sorokiniana [5] it was 22%; in the assay on Sclerotinia sclerotiorum [6], 29%.
In the case of `Cc1c(-c2ccccc2)[nH]c2c([N+](=O)[O-])cc(O)cc12`, the inhibition of growth at 30 µg/mL in the assay with Venturia inaequalis [1] came to 41%; in the assay on Rhizoctonia solani [2], 91%; in the assay on Fusarium oxysporum [3], 34%; with Fusarium verticillioides [4], 54%; in the assay with Bipolaris sorokiniana [5], 83%; in the assay with Sclerotinia sclerotiorum [6], 51%.
Regarding `COc1ccccc1-c1cc2c(O)cc([N+](=O)[O-])cc2[nH]1`, the inhibition of growth at 30 µg/mL stood at 26% with Venturia inaequalis [1]; 8% in the assay on Rhizoctonia solani [2]; 15% in the assay on Fusarium oxysporum [3]; 36% in the assay with Fusarium verticillioides [4]; 20% in the assay with Bipolaris sorokiniana [5]; 20% with Sclerotinia sclerotiorum [6].
As for `O=[N+]([O-])c1cc(O)c2cc(-c3ccc(F)cc3)[nH]c2c1`, the inhibition of growth at 30 µg/mL with Venturia inaequalis [1] was found to be 60%; with Rhizoctonia solani [2], 96%; in the assay with Fusarium oxysporum [3] it was 58%; with Fusarium verticillioides [4], 73%; in the assay with Bipolaris sorokiniana [5], 35%; with Sclerotinia sclerotiorum [6], 48%.
`O=[N+]([O-])c1cc(O)c2c(CCn3cncn3)c(-c3ccc(F)cc3)[nH]c2c1`: the inhibition of growth at 30 µg/mL with Venturia inaequalis [1] stood at 2%; in the assay on Rhizoctonia solani [2], 31%; in the assay with Fusarium oxysporum [3] it was 28%; in the assay on Fusarium verticillioides [4], 30%; with Bipolaris sorokiniana [5] it was 52%; in the assay on Sclerotinia sclerotiorum [6], 17%.
As to `Cc1c(-c2ccccc2)[nH]c2c(O)cc([N+](=O)[O-])cc12`, the inhibition of growth at 30 µg/mL with Venturia inaequalis [1] came out at 48%; in the assay with Rhizoctonia solani [2], 89%; in the assay on Fusarium oxysporum [3] it was 63%; in the assay with Fusarium verticillioides [4], 71%; with Bipolaris sorokiniana [5], 95%; in the assay on Sclerotinia sclerotiorum [6], 94%.
For `Cc1c(-c2ccccc2)[nH]c2c([N+](=O)[O-])ccc(O)c12`, the inhibition of growth at 30 µg/mL in the assay with Venturia inaequalis [1] was determined as 70%; in the assay on Rhizoctonia solani [2], 100%; in the assay on Fusarium oxysporum [3], 73%; with Fusarium verticillioides [4] it was 84%; in the assay with Bipolaris sorokiniana [5] it was 83%; in the assay with Sclerotinia sclerotiorum [6], 51%.
Take `O=[N+]([O-])c1cc(O)c2cc(-c3ccccc3)[nH]c2c1`: the inhibition of growth at 30 µg/mL is 89% in the assay with Venturia inaequalis [1]; 100% with Rhizoctonia solani [2]; 88% in the assay with Fusarium oxysporum [3]; 100% with Fusarium verticillioides [4]; 100% in the assay with Bipolaris sorokiniana [5]; 100% in the assay on Sclerotinia sclerotiorum [6]. The EC50 with Venturia inaequalis [7] turned out to be 16.9 µg/mL (≈ 66.5 µM); in the assay on Rhizoctonia solani [8], 11.2 µg/mL (≈ 44.1 µM); with Fusarium oxysporum [9], 21.5 µg/mL (≈ 84.6 µM); with Fusarium verticillioides [10], 6.84 µg/mL (≈ 26.9 µM); in the assay on Bipolaris sorokiniana [11], 26.6 µg/mL (≈ 105 µM); with Sclerotinia sclerotiorum [12], 17.2 µg/mL (≈ 67.7 µM).
Take `COc1cc([N+](=O)[O-])cc2c1c(C)c(-c1ccccc1)n2C`: the inhibition of growth at 30 µg/mL in the assay on Venturia inaequalis [1] was 12%; with Rhizoctonia solani [2], 4%; with Fusarium oxysporum [3], 8%; with Fusarium verticillioides [4] it was 8%; in the assay with Bipolaris sorokiniana [5] it was 12%; with Sclerotinia sclerotiorum [6], 0%.
As for `Cc1c(-c2ccccc2)[nH]c2cc([N+](=O)[O-])cc(O)c12`, the inhibition of growth at 30 µg/mL in the assay on Venturia inaequalis [1] worked out at 93%; in the assay with Rhizoctonia solani [2], 100%; in the assay with Fusarium oxysporum [3], 87%; in the assay on Fusarium verticillioides [4] it was 100%; with Bipolaris sorokiniana [5], 89%; in the assay with Sclerotinia sclerotiorum [6], 100%. Besides, the EC50 in the assay with Venturia inaequalis [7] was determined as 15.4 µg/mL (≈ 57.4 µM); in the assay with Rhizoctonia solani [8], 5.86 µg/mL (≈ 21.8 µM); with Fusarium oxysporum [9], 18 µg/mL (≈ 67.1 µM); with Fusarium verticillioides [10], 3.48 µg/mL (≈ 13 µM); in the assay on Bipolaris sorokiniana [11], 13 µg/mL (≈ 48.5 µM); in the assay on Sclerotinia sclerotiorum [12], 8.65 µg/mL (≈ 32.2 µM).
For the molecule `Nc1cc([N+](=O)[O-])c2cc(-c3ccccc3)oc2c1`, the inhibition of growth at 30 µg/mL stood at 16% in the assay with Venturia inaequalis [1]; 3% in the assay on Rhizoctonia solani [2]; 9% in the assay with Fusarium oxysporum [3]; 5% with Fusarium verticillioides [4]; 3% with Bipolaris sorokiniana [5]; 7% with Sclerotinia sclerotiorum [6].
As to `Cc1c(-c2ccccc2)[nH]c2c(O)ccc([N+](=O)[O-])c12`, the inhibition of growth at 30 µg/mL in the assay with Venturia inaequalis [1] came out at 65%; in the assay with Rhizoctonia solani [2], 100%; with Fusarium oxysporum [3], 91%; in the assay with Fusarium verticillioides [4] it was 88%; in the assay on Bipolaris sorokiniana [5], 87%; in the assay on Sclerotinia sclerotiorum [6], 54%.
As to `O=[N+]([O-])c1cc(O)c2cc(-c3ccc(Br)cc3)[nH]c2c1`, the inhibition of growth at 30 µg/mL with Venturia inaequalis [1] came out at 15%; with Rhizoctonia solani [2], 11%; in the assay with Fusarium oxysporum [3], 12%; in the assay with Fusarium verticillioides [4], 21%; in the assay with Bipolaris sorokiniana [5], 5%; in the assay with Sclerotinia sclerotiorum [6], 14%.
`O=[N+]([O-])c1cc(O)c2cc(-c3ccccc3)n(Cc3ccc(Cl)cc3)c2c1`: the inhibition of growth at 30 µg/mL in the assay with Venturia inaequalis [1] was 12%; in the assay on Rhizoctonia solani [2], 34%; in the assay with Fusarium oxysporum [3], 27%; with Fusarium verticillioides [4], 18%; with Bipolaris sorokiniana [5], 11%; in the assay with Sclerotinia sclerotiorum [6] it was 2%.
For `O=[N+]([O-])c1cc(O)c2cc(-c3ccccc3Cl)[nH]c2c1`, the inhibition of growth at 30 µg/mL in the assay with Venturia inaequalis [1] turned out to be 44%; in the assay with Rhizoctonia solani [2], 100%; in the assay on Fusarium oxysporum [3], 88%; in the assay with Fusarium verticillioides [4], 100%; in the assay on Bipolaris sorokiniana [5], 100%; in the assay on Sclerotinia sclerotiorum [6] it was 100%.
Turning to `COc1cc([N+](=O)[O-])cc2[nH]c(-c3ccccc3)c(C)c12`, the inhibition of growth at 30 µg/mL stood at 2% with Venturia inaequalis [1]; 13% in the assay on Rhizoctonia solani [2]; 11% in the assay with Fusarium oxysporum [3]; 7% in the assay on Fusarium verticillioides [4]; 7% in the assay on Bipolaris sorokiniana [5]; 5% in the assay with Sclerotinia sclerotiorum [6].
As for `O=[N+]([O-])c1cc(O)c2cc(-c3ccc(O)cc3)[nH]c2c1`, the inhibition of growth at 30 µg/mL in the assay on Venturia inaequalis [1] is 20%; in the assay on Rhizoctonia solani [2], 38%; in the assay with Fusarium oxysporum [3] it was 27%; in the assay on Fusarium verticillioides [4], 39%; in the assay on Bipolaris sorokiniana [5], 18%; in the assay on Sclerotinia sclerotiorum [6], 19%.

For orientation: EC50 means the concentration giving half of the maximal effect.
